ChEMBL document CHEMBL4002556, “Acetophenone Monomers from Acronychia trifoliolata” (J Nat Prod, 2016)

Tests used:
Format in all cases: functional, cell-based
A549 = assay: Cytotoxicity against human A549 cells assessed as growth inhibition after 48 hrs by SRB assay; conditions: A549, 48 h
Summary of the method: (§1)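 Sulforhodamine B (SRB) read-out of antiproliferative effect. IC50 is the concentration giving 50% reduction relative to untreated cells, determined separately for each cell line.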

KB = assay: Cytotoxicity against human KB cells assessed as growth inhibition after 48 hrs by SRB assay; summary of the method: as §1
MDA-MB-231 = assay: Cytotoxicity against human MDA-MB-231 cells assessed as growth inhibition after 48 hrs by SRB assay; conditions: MDA-MB-231, 48 h; summary of the method: as §1
MCF7 = assay: Cytotoxicity against human MCF7 cells assessed as growth inhibition after 48 hrs by SRB assay; conditions: MCF7, 48 h
[1] = Cytotoxicity against human KBVIN cells assessed as growth inhibition after 48 hrs by SRB assay; summary of the method: as §1

| Structure (SMILES) | IC50 (A549) [µM] | IC50 (KB) [µM] | IC50 (MDA-MB-231) [µM] | IC50 (MCF7) [µM] | IC50 [1] [µM] |
| --- | --- | --- | --- | --- | --- |
| COc1c2c(c(CC=C(C)C)c(O)c1C(C)=O)OC(C(C)(C)O)C2 (stereo not drawn) | > 40 | > 40 | > 40 | > 40 | > 40 |
| COc1c(CC=C(C)C)c(O)c2c(c1C(C)=O)OC(C)(C)C(O)C2 (stereo not drawn) | > 40 | > 40 | > 40 | > 40 | > 40 |
| COc1c2c(c(CC=C(C)C)c(O)c1C(C)=O)OC(C)(C)C(O)C2 (stereo not drawn) | 26.6 | 25.6 | > 40 | 30.8 | 19.2 |
| COc1c2c(c(CCC(C)C)c(O)c1C(C)=O)OC(C)(C)C(O)C2 (stereo not drawn) | 19.9 | 20.4 | 22.6 | 19.4 | 16.2 |
| COc1c(CC=C(C)C)c2c(c(O)c1C(C)=O)CC(O)C(C)(C)O2 (stereo not drawn) | > 40 | 38.5 | > 40 | > 40 | 39.7 |
| COc1c(CC=C(C)C)c2c(c(O)c1C(C)=O)CC(C(C)(C)O)O2 (stereo not drawn) | > 40 | > 40 | > 40 | > 40 | > 40 |
| CC(=O)O[C@H]1C(=O)[C@@]2(C)[C@H]([C@H](OC(=O)c3ccccc3)[C@]3(O)C[C@H](OC(=O)[C@H](O)[C@@H](NC(=O)c4ccccc4)c4ccccc4)C(C)=C1C3(C)C)[C@]1(OC(C)=O)CO[C@@H]1C[C@@H]2O [PACLITAXEL] | 0.00099 | 0.0008 | – | – | 1.9 |
